# Measured values taken from ChEMBL document CHEMBL4229515, “A novel synthesis of 2-arylbenzimidazoles in molecular sieves-MeOH system and their antitubercular activity” (Bioorg Med Chem, 2018).
# Assays:
# [1] = test system: Mycobacterium tuberculosis; experiment: Antimycobacterial activity against Mycobacterium tuberculosis H37Rv by BACTEC 460 radiometric method; assay type: functional
# Outline: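 Radiometric BACTEC assay against the H37Rv strain, run per a previously reported method. Positive controls were rifampicin, streptomycin and isoniazid. The MIC was read in µM.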
# [2] = Lipophilicity, log P of the compound; assay type: physicochemical; conditions: octanol/water
# [3] = target: DNA gyrase subunit A/DNA gyrase subunit B (Mycobacterium tuberculosis (strain ATCC 25618 / H37Rv), UniProt P9WG45+P9WG47); experiment: Inhibition of Mycobacterium tuberculosis DNA gyrase supercoiling activity using relaxed pBR322 as substrate after 30 mins by agarose gel electrophoresis; assay type: protein-complex assay
# Sequence of DNA gyrase subunit A/DNA gyrase subunit B (P9WG45 whole entry): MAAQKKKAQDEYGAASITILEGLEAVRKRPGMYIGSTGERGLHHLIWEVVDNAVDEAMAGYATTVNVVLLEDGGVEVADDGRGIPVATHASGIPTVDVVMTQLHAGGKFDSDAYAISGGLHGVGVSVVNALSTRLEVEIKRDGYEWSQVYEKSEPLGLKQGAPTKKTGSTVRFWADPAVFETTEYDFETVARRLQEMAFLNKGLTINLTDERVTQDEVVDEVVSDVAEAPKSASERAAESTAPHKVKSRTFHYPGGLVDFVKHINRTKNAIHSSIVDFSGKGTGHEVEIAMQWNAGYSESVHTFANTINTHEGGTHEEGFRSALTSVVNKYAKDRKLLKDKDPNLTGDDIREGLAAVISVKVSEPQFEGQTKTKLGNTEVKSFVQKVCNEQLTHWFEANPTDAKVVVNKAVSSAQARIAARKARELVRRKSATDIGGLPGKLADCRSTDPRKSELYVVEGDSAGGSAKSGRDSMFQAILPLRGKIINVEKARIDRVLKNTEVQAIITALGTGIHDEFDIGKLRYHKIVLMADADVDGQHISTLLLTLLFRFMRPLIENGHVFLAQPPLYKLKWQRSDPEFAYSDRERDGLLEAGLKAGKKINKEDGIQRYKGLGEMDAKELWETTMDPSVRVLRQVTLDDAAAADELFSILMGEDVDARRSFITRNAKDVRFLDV
# Sequence of DNA gyrase subunit A/DNA gyrase subunit B (P9WG47 whole entry): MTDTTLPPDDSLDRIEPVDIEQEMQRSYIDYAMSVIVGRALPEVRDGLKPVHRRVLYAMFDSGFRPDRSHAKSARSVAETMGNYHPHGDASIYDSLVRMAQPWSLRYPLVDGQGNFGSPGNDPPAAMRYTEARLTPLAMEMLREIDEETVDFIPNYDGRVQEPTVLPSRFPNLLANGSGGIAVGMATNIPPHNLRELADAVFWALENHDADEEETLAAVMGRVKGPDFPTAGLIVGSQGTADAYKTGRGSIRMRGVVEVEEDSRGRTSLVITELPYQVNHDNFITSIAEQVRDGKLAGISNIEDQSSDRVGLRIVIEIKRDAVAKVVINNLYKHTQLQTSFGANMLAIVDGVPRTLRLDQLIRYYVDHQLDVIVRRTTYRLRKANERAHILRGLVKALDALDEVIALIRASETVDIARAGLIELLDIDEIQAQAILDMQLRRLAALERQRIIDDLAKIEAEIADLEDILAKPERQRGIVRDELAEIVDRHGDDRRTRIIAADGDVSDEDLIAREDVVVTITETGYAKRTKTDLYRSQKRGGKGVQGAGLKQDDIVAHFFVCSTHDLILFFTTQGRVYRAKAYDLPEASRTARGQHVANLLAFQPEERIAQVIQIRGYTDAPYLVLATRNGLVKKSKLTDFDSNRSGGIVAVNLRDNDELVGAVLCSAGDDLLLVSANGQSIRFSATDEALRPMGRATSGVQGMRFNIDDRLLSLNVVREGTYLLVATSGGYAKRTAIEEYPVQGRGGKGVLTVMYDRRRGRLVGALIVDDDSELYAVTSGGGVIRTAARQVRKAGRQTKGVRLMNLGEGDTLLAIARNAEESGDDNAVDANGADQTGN
Compound,MIC [1],logP ([2]; read-out: logP),logP [2],IC50 [3]
COc1ccccc1-c1nc2ccccc2[nH]1,406 µM,2.74,–,–
COc1ccc2c(c1)nc(-c1ccc(F)cc1)n2Cc1ccc(F)cc1,285 µM,5.02,–,–
NNC(=O)c1ccncc1 [ISONIAZID],1 µM,–,0.64,–
COc1ccc2c(c1)nc(-c1ccc3c(c1)OCO3)n2Cc1ccc2c(c1)OCO2,24 µM,4.26,–,294 µM
COc1ccc2[nH]c(-c3ccc(F)cc3)nc2c1,103 µM,2.9,–,380 µM
c1ccc2c(c1)nc(-c1ccc3c(c1)OCO3)n2Cc1ccc2c(c1)OCO2,67 µM,2.64,–,85.7 µM
Oc1ccc(-c2nc3ccccc3[nH]2)cc1,424 µM,2.47,–,–
Fc1ccc(Cn2c(-c3ccc(F)cc3)nc3ccccc32)cc1,312 µM,5.51,–,–
CO[C@H]1/C=C/O[C@@]2(C)Oc3c(C)c(O)c4c(O)c(c(/C=N/N5CCN(C)CC5)c(O)c4c3C2=O)NC(=O)/C(C)=C\C=C\[C@H](C)[C@H](O)[C@@H](C)[C@@H](O)[C@@H](C)[C@H](OC(C)=O)[C@@H]1C [RIFAMPIN],3 µM,–,3.72,–
[H]/N=C(/N)N[C@H]1[C@H](O)[C@@H](O)[C@H](O[C@@H]2O[C@@H](C)[C@](O)(C=O)[C@H]2O[C@@H]2O[C@@H](CO)[C@H](O)[C@@H](O)[C@@H]2NC)[C@@H](N/C(N)=N\[H])[C@@H]1O [STREPTOMYCIN],4 µM,8.01,–,–
